Reference: ChEMBL document CHEMBL1938297, “Synthesis, radiofluorination and pharmacological evaluation of a fluoromethyl spirocyclic PET tracer for central σ1 receptors and comparison with fluoroalkyl homologs” (Bioorg Med Chem, 2012)

Legend:
[1] = Biodistribution in CD1 mouse intestinal content at 300 kBq, iv after 30 mins by gamma counting; assay type: ADME, organism-based, Intestine; conditions: in vivo, 0.5 h
Outline: (§1)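 Female CD-1 mice received the 18F tracer iv at 300 kBq in 0.9% NaCl containing 5% ethanol; 3–6 animals per time point (5, 30, 60, 120 min p.i.). Animals anaesthetized, blood and urine collected, killed by cervical luxation, organs dissected and weighed, counted in calibrated gamma counter. %ID/g = tissue counts / initial dose counts / tissue weight; mean with SD.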

Brain [2] = assay: Drug metabolism in CD1 mouse brain homogenates assessed as radiometabolites at 191 MBq, iv after 30 mins by radio-HPLC/TLC analysis; assay type: ADME, organism-based; conditions: in vivo, 0.5 h
Outline: (§2)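 Female CD-1 mice were injected with the radiotracer via the tail vein and killed at 30 or 60 min p.i. Whole brains (n = 2 per time) were homogenised in 50 mM TRIS–HCl pH 7.4 at 4 °C and extracted twice with ice-cold acetonitrile. Concentrated extracts were analysed by radio-HPLC and radio-TLC to give % parent versus radiometabolites.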

Mus musculus [3] = assay: Biodistribution in CD1 mouse large intestine at 300 kBq, iv after 5 mins by gamma counting; assay type: ADME, organism-based; conditions: in vivo; outline: as §1
[4] = Metabolic stability in CD1 mouse brain homogenates assessed as compound remaining at 191 MBq, iv after 30 mins by radio-HPLC/TLC analysis; assay type: ADME, organism-based; conditions: brain homogenate, read-out: Stability; outline: as §2
Pancreas [5] = assay: Biodistribution in CD1 mouse pancreas at 300 kBq, iv after 5 mins by gamma counting; assay type: ADME, organism-based; conditions: in vivo; outline: as §1
Pancreas [6] = assay: Biodistribution in CD1 mouse pancreas at 300 kBq, iv after 120 mins by gamma counting; assay type: ADME, organism-based; conditions: in vivo, 2 h; outline: as §1
Femur [7] = assay: Biodistribution in CD1 mouse femur at 300 kBq, iv after 60 mins by gamma counting; assay type: ADME, organism-based; conditions: in vivo, 1 h
Outline: (§3)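 Female CD-1 mice received [18F]1 (300 kBq) i.v.; 3–6 animals per time point anesthetized at 5, 30, 60 or 120 min p.i., blood and urine collected, animals euthanized by cervical dislocation, organs dissected and weighed. Radioactivity counted in a calibrated gamma counter; % ID/g = tissue counts / initial dose counts / tissue weight; means with SD.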

Blood [8] = assay: Biodistribution in CD1 mouse blood at 300 kBq, iv after 30 mins by gamma counting; assay type: ADME, organism-based; conditions: in vivo, 0.5 h; outline: as §3
Spleen = assay: Biodistribution in CD1 mouse spleen at 300 kBq, iv after 60 mins by gamma counting; assay type: ADME, organism-based; conditions: in vivo, 1 h; outline: as §1
Pancreas [9] = assay: Biodistribution in CD1 mouse pancreas at 300 kBq, iv after 60 mins by gamma counting; assay type: ADME, organism-based; conditions: in vivo, 1 h; outline: as §1
Striatum = assay: Biodistribution in CD1 mouse striatum in brain saggital section at 24 MBq, iv at 45 mins by autoradiography; assay type: ADME, organism-based; conditions: in vivo, 0.75 h
Outline: (§4)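 Ex vivo autoradiography: female CD-1 mouse given 18F tracer iv (24 MBq), killed 45 min p.i.; brain hemispheres frozen in isopentane (−35 °C), 12 µm sagittal cryostat sections thaw-mounted, air-dried and exposed to 18F-sensitive phosphor screens. Regional uptake compared with anterior olfactory bulb as nontarget region (target-to-nontarget ratio).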

Mus musculus [10] = assay: Biodistribution in CD1 mouse large intestine at 300 kBq, iv after 30 mins by gamma counting; assay type: ADME, organism-based; conditions: in vivo, 0.5 h; outline: as §1
Kidney = assay: Biodistribution in CD1 mouse kidney at 300 kBq, iv after 30 mins by gamma counting; assay type: ADME, organism-based; conditions: in vivo, 0.5 h; outline: as §1
Mus musculus [11] = assay: Biodistribution in CD1 mouse eye at 300 kBq, iv after 30 mins by gamma counting; assay type: ADME, organism-based; conditions: in vivo, 0.5 h; outline: as §3
Muscle tissue [12] = assay: Biodistribution in CD1 mouse muscle at 300 kBq, iv after 5 mins by gamma counting; assay type: ADME, organism-based; conditions: in vivo; outline: as §1
Urinary bladder [13] = assay: Biodistribution in CD1 mouse bladder at 300 kBq, iv after 120 mins by gamma counting; assay type: ADME, organism-based; conditions: in vivo, 2 h; outline: as §3
Mus musculus [14] = assay: Biodistribution in CD1 mouse eye at 300 kBq, iv after 120 mins by gamma counting; assay type: ADME, organism-based; conditions: in vivo, 2 h; outline: as §3
[15] = Chemical stability of the compound in phosphate-saline solution at pH 7.2 assessed as compound remaining after 2 hrs by radio-HPLC/TLC analysis; assay type: physicochemical; conditions: read-out: Stability
Outline: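 Radiotracer incubated 120 min at 40 °C in 0.9% NaCl (pH 7.2), phosphate-saline (0.1 M sodium phosphate, 0.15 M NaCl, pH 7.2) or 0.01 M TRIS–HCl (pH 7.4 at 21 °C). Aliquots were taken at set times and analysed by radio-TLC on silica and by gradient radio-HPLC on RP-18 (MeCN/20 mM ammonium acetate, 254 nm), giving % unchanged tracer; n = 2.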

Mus musculus [16] = assay: Biodistribution in CD1 mouse thalmic nuclei in brain saggital section at 24 MBq, iv at 45 mins by autoradiography; assay type: ADME, organism-based; conditions: in vivo, 0.75 h; outline: as §4
Urinary bladder [17] = assay: Biodistribution in CD1 mouse bladder at 300 kBq, iv after 30 mins by gamma counting; assay type: ADME, organism-based; conditions: in vivo, 0.5 h; outline: as §3
[18] = Biodistribution in CD1 mouse urine at 300 kBq, iv after 60 mins by gamma counting; assay type: ADME, organism-based; conditions: in vivo, 1 h
Outline: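 Female CD-1 mice received 300 kBq of the radiotracer i.v.; 3–6 animals per time point were anaesthetised at 5, 30, 60 or 120 min p.i. Blood and urine were collected, animals were killed by cervical dislocation, and organs were dissected and weighed. Activity was counted in a calibrated gamma counter and expressed as % injected dose per g wet tissue, mean with SD.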

Cerebellum = assay: Biodistribution in CD1 mouse cerebellum at 300 kBq, iv after 120 mins by gamma counting; assay type: ADME, organism-based; conditions: in vivo, 2 h; outline: as §3
Mus musculus [19] = assay: Biodistribution in CD1 mouse gonads at 300 kBq, iv after 30 mins by gamma counting; assay type: ADME, organism-based, Gonad; conditions: in vivo, 0.5 h; outline: as §3
Brain [20] = assay: Drug metabolism in CD1 mouse brain homogenates assessed as radiometabolites at 191 MBq, iv after 60 mins by radio-HPLC/TLC analysis; assay type: ADME, organism-based; conditions: in vivo, 1 h; outline: as §2
Mus musculus [21] = assay: Biodistribution in CD1 mouse small intestine at 300 kBq, iv after 5 mins by gamma counting; assay type: ADME, organism-based; conditions: in vivo; outline: as §1
Blood [22] = assay: Biodistribution in CD1 mouse blood at 300 kBq, iv after 60 mins by gamma counting; assay type: ADME, organism-based; conditions: in vivo, 1 h; outline: as §3
Mus musculus [23] = assay: Biodistribution in CD1 mouse anterior olfactory bulb in brain saggital section at 24 MBq, iv at 45 mins by autoradiography; assay type: ADME, organism-based; conditions: in vivo, 0.75 h
Outline: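 Female CD-1 mouse given [18F]1 (24 MBq) i.v. and sacrificed at 45 min. Brain hemispheres frozen in isopentane (−35 °C), cut into 12 µm sagittal cryosections, thaw-mounted, air-dried and exposed to 18F-sensitive storage phosphor screens. Anterior olfactory bulb served as nontarget region for target-to-nontarget ratios.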

Femur [24] = assay: Biodistribution in CD1 mouse flushed femur at 300 kBq, iv after 60 mins by gamma counting; assay type: ADME, organism-based; conditions: in vivo, 1 h; outline: as §3
Lung = assay: Biodistribution in CD1 mouse lung at 300 kBq, iv after 30 mins by gamma counting; assay type: ADME, organism-based; conditions: in vivo, 0.5 h; outline: as §1
Muscle tissue [25] = assay: Biodistribution in CD1 mouse muscle at 300 kBq, iv after 30 mins by gamma counting; assay type: ADME, organism-based; conditions: in vivo, 0.5 h; outline: as §1
Urinary bladder [26] = assay: Biodistribution in CD1 mouse bladder at 300 kBq, iv after 5 mins by gamma counting; assay type: ADME, organism-based; conditions: in vivo; outline: as §3
Mus musculus [27] = assay: Biodistribution in CD1 mouse large intestine at 300 kBq, iv after 120 mins by gamma counting; assay type: ADME, organism-based; conditions: in vivo, 2 h; outline: as §1
Mus musculus [28] = assay: Biodistribution in CD1 mouse adrenals at 300 kBq, iv after 5 mins by gamma counting; assay type: ADME, organism-based, Adrenal gland; conditions: in vivo; outline: as §3
Heart = assay: Biodistribution in CD1 mouse heart at 300 kBq, iv after 30 mins by gamma counting; assay type: ADME, organism-based; conditions: in vivo, 0.5 h; outline: as §1

[18F]CC1OC2(CCN(Cc3ccccc3)CC2)c2ccccc21 (centres undefined)
Drug uptake [1]: 0.4 % ID/g | Drug metabolism (Brain [2]): Active | Drug uptake (Mus musculus [3]): 0.91 % ID/g | remaining at 0.5 h [4]: 90% | Drug uptake (Pancreas [5]): 11.22 % ID/g | Drug uptake (Pancreas [6]): 11.99 % ID/g | Drug uptake (Femur [7]): 1.75 % ID/g | Drug uptake (Blood [8]): 0.35 % ID/g | Drug uptake (Spleen): 5.3 % ID/g | Drug uptake (Pancreas [9]): 9.27 % ID/g | Drug uptake (Striatum): Active | Drug uptake (Mus musculus [10]): 1.28 % ID/g | Drug uptake (Kidney): 9.61 % ID/g | Drug uptake (Mus musculus [11]): 2 % ID/g | Drug uptake (Muscle tissue [12]): 2.12 % ID/g | Drug uptake (Urinary bladder [13]): 5.58 % ID/g | Drug uptake (Mus musculus [14]): 1.53 % ID/g | remaining at 2 h [15]: 96.5% | Drug uptake (Mus musculus [16]): Active | Drug uptake (Urinary bladder [17]): 3.86 % ID/g | Drug uptake [18]: 45.5 % ID/g | Drug uptake (Cerebellum): 4.02 % ID/g | Drug uptake (Mus musculus [19]): 4.75 % ID/g | Drug metabolism (Brain [20]): Active | Drug uptake (Mus musculus [21]): 19.78 % ID/g | Drug uptake (Blood [22]): 0.16 % ID/g | Drug uptake (Mus musculus [23]): Active | Drug uptake (Femur [24]): 1.18 % ID/g | Drug uptake (Lung): 8.3 % ID/g | Drug uptake (Muscle tissue [25]): 1.67 % ID/g | Drug uptake (Urinary bladder [26]): 1.51 % ID/g | Drug uptake (Mus musculus [27]): 1.46 % ID/g | Drug uptake (Mus musculus [28]): 13.29 % ID/g | Drug uptake (Heart): 4.57 % ID/g
